Calls of active or inactive are those of the source. The rule behind the calls is not given here.
Assays:
[1] = Antiproliferative activity against human RS4:11/IRMI-2 cells harboring p53 hotspot mutation Y236H/R249G assessed as cell growth inhibition after 4 days by WST-8 assay; type: functional, cell-based; conditions: RS4-11, 96 h
Method in brief: (§1)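 Leukemia cells seeded at 10000–20000 cells/well, breast cancer lines at 5000–10000 cells/well. Serially diluted compound added, then 4 days at 37 °C, 5% CO2. Growth read with WST-8 reagent after at least 1 h, absorbance at 450 nm. RS4;11, MOLM-13 and breast lines were grown in RPMI 1640; MV-4-11 and HL-60 in IMDM; all with 10% FBS. Mean ± SE, at least three independent experiments.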

[2] = molecular target: T1, Protein cereblon/Eukaryotic peptide chain release factor GTP-binding subunit ERF3A/DNA damage-binding protein 1/Cullin-4A (Homo sapiens) (UniProt Q96SW2+Q16531+Q13619+P15170); assay: Protac activity at GSPT1/CUL4/DDB1/CRBN in human RS4:11 cells expressing wild type p53 assessed as decrease in GSPT1 protein level at 1 to 3 uM after 24 hrs by Western blot analysis; type: cell-based
Method in brief: (§2)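 RS4;11 (wild-type p53) or RS4;11/IRMI-2 (MDM2 inhibitor-resistant derivative, mutant p53) cells kept in RPMI 1640 with 10% FBS at 37 °C, 5% CO₂. 2×10^6 cells/well treated at the indicated concentrations and times, then lysed in ice-cold lysis buffer with protease inhibitor. GSPT1 detected by Western blot with a specific antibody.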

[3] = molecular target: T1, Protein cereblon/Eukaryotic peptide chain release factor GTP-binding subunit ERF3A/DNA damage-binding protein 1/Cullin-4A (Homo sapiens); assay: Protac activity at GSPT1/CUL4/DDB1/CRBN in human RS4:11/IRMI-2 cells harboring p53 hotspot mutation Y236H/R249G assessed as decrease in GSPT1 protein level at 1 to 3 uM after 24 hrs by Western blot analysis; type: cell-based; method in brief: as §2
[4] = molecular target: Eukaryotic peptide chain release factor GTP-binding subunit ERF3A (Homo sapiens, UniProt P15170); assay: Induction of GSPT1 degradation in human RS4:11 cells measured after 24 hrs by Western blot analysis; type: cell-based
RS4-11 [5] = assay: Antiproliferative activity against human RS4:11 cells expressing wild type p53 assessed as cell growth inhibition after 4 days by WST-8 assay; type: functional, cell-based; conditions: RS4-11, 96 h; method in brief: as §1
[6] = molecular target: T1, Protein cereblon/Eukaryotic peptide chain release factor GTP-binding subunit ERF3A/DNA damage-binding protein 1/Cullin-4A (Homo sapiens); assay: Protac activity at GSPT1/CUL4/DDB1/CRBN in human RS4:11/IRMI-2 cells harboring p53 hotspot mutation Y236H/R249G assessed as decrease in GSPT1 protein level after 2 hrs by Western blot analysis; type: cell-based; method in brief: as §2
[7] = molecular target: T1, Protein cereblon/Eukaryotic peptide chain release factor GTP-binding subunit ERF3A/DNA damage-binding protein 1/Cullin-4A (Homo sapiens); assay: Protac activity at GSPT1/CUL4/DDB1/CRBN in human RS4:11 cells expressing wild type p53 assessed as decrease in GSPT1 protein level after 2 hrs by Western blot analysis; type: cell-based; method in brief: as §2
MDA-MB-231 = assay: Antiproliferative activity against human MDA-MB-231 cells harboring mutant p53 assessed as cell growth inhibition without interaction with cereblon after 4 days by WST-8 assay; type: functional, cell-based; conditions: MDA-MB-231, 96 h
MDA-MB-468 = assay: Antiproliferative activity against human MDA-MB-468 cells harboring mutant p53 assessed as cell growth inhibition without interaction with cereblon after 4 days by WST-8 assay; type: functional, cell-based; conditions: MDA-MB-468, 96 h
[8] = Antiproliferative activity against human RS4:11/IRMI-2 cells harboring p53 hotspot mutation Y236H/R249G assessed as cell growth inhibition without interaction with cereblon after 4 days by WST-8 assay; type: functional, cell-based; conditions: RS4-11, 96 h; method in brief: as §1
RS4-11 [9] = assay: Antiproliferative activity against human RS4:11 cells expressing wild type p53 assessed as cell growth inhibition without interaction with cereblon after 4 days by WST-8 assay; type: functional, cell-based; conditions: RS4-11, 96 h; method in brief: as §1
RS4-11 [10] = assay: Antiproliferative activity against human RS4:11 cells expressing wild type p53 assessed as MDM2-independent cell growth inhibition after 4 days by WST-8 assay; type: functional, cell-based; conditions: RS4-11, 96 h; method in brief: as §1
[11] = Antiproliferative activity against human RS4:11/IRMI-2 cells harboring p53 hotspot mutation Y236H/R249G assessed as MDM2-independent cell growth inhibition after 4 days by WST-8 assay; type: functional, cell-based; conditions: RS4-11, 96 h; method in brief: as §1
[12] = molecular target: E3 ubiquitin-protein ligase Mdm2 (Homo sapiens, UniProt Q00987); assay: Displacement of PMDM6-F fluorescent probe from human recombinant His-tagged MDM2 (1 to 118 residues) after 15 mins by fluorescence polarization assay
Method in brief: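 Recombinant human His-tagged MDM2 (residues 1–118) with a FAM-labelled p53-based peptide as fluorescent probe; competitive fluorescence-polarization binding. Mean ± standard error from at least three independent experiments.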

T1 sequence (P15170 whole entry, looked up): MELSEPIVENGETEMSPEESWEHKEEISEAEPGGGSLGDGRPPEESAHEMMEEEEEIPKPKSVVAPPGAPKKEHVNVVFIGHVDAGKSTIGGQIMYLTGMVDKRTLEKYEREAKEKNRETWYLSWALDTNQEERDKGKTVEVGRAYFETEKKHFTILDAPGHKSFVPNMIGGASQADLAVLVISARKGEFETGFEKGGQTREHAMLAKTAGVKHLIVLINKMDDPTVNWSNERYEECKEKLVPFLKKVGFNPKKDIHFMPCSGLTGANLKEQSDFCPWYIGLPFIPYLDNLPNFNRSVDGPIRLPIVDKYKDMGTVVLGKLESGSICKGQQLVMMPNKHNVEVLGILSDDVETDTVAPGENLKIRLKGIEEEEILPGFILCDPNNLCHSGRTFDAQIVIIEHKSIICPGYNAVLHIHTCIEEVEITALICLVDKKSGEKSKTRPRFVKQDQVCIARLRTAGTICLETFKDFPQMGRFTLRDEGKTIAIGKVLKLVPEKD
T1 sequence (Q13619 whole entry, looked up): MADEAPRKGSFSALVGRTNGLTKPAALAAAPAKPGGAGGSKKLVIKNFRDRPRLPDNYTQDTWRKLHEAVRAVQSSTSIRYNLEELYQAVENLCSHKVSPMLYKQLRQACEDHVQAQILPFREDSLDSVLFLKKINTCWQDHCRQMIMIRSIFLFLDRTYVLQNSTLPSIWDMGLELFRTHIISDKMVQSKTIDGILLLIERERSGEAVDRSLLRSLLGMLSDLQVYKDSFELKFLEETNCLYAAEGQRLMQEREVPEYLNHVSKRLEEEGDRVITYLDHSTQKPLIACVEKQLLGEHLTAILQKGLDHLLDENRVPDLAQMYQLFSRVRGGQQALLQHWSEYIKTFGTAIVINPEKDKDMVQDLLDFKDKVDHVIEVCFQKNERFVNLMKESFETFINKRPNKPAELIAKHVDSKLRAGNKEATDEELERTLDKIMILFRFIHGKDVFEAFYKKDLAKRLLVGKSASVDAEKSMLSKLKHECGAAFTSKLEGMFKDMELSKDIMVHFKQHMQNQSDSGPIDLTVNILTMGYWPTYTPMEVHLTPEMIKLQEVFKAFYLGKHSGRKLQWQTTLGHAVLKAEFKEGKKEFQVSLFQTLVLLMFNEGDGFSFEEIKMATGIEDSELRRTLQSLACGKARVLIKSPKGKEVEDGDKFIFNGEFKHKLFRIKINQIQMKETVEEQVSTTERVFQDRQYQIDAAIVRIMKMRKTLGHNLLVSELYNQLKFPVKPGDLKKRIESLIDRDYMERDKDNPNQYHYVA
T1 sequence (Q16531 whole entry, looked up): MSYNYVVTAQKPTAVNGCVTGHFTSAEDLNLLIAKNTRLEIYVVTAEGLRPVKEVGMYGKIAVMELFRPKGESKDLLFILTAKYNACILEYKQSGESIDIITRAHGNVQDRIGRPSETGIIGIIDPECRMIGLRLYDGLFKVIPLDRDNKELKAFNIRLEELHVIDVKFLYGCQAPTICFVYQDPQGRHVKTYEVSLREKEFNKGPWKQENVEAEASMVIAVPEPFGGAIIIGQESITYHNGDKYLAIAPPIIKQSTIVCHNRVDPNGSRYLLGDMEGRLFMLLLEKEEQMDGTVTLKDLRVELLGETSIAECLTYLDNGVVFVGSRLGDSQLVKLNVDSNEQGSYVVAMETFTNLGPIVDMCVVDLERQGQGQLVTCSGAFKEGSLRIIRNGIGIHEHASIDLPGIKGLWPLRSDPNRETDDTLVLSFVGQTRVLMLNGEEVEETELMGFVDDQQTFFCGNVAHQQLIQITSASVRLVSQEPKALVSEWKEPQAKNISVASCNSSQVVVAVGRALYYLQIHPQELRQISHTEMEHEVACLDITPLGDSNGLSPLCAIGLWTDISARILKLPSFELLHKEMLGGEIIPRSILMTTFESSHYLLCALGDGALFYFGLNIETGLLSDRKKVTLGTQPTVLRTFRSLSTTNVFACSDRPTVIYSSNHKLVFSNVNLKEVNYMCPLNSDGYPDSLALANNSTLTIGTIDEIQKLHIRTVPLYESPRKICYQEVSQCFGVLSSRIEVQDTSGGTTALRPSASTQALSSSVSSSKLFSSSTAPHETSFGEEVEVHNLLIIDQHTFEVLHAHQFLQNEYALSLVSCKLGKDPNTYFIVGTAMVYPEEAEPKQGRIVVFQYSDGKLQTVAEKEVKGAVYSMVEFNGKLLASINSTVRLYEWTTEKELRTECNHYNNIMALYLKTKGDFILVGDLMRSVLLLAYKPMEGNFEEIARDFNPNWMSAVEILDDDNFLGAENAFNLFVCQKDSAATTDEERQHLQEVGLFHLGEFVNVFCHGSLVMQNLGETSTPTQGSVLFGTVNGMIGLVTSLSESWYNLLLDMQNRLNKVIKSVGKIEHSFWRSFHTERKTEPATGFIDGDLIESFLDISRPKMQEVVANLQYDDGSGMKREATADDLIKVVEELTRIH
T1 sequence (Q96SW2 whole entry, looked up): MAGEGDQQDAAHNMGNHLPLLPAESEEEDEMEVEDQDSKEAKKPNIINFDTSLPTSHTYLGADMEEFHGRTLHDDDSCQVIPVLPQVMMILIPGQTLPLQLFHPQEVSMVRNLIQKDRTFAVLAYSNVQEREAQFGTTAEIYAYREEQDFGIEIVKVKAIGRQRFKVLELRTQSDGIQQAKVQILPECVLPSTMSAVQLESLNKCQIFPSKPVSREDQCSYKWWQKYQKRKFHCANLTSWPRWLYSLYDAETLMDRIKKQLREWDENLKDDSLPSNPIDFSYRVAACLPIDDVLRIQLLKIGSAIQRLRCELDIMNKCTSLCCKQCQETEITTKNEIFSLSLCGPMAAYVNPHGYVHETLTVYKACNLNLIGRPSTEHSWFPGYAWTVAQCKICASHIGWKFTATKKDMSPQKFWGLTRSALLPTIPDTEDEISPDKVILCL
Chain of Eukaryotic peptide chain release factor GTP-binding subunit ERF3A (P15170 whole entry): as the sequence (P15170 whole entry, looked up) above
Chain of E3 ubiquitin-protein ligase Mdm2 (Q00987 whole entry, the tested form may be a part): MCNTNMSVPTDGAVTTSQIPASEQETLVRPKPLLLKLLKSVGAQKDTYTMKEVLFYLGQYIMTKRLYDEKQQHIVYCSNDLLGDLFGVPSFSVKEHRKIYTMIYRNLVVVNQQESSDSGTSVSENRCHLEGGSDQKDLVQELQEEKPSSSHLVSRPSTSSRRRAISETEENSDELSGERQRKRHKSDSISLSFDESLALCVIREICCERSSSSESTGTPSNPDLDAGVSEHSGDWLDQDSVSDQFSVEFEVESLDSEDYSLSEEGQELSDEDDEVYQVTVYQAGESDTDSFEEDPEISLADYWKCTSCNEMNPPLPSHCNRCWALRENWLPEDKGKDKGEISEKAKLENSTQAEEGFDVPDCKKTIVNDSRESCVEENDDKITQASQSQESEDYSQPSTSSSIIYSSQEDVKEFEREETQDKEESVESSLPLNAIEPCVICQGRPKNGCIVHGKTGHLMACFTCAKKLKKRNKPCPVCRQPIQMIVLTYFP

Row | Compound | IC50 [1] [nM] | DC50 [4] [nM] | IC50 (RS4-11 [5]) [nM] | Activity [6] | Activity [7] | other results
1 | O=C1CCC(N2Cc3c(CCCNC(=O)[C@@H]4NC5(CCCCC5)[C@@]5(C(=O)Nc6cc(Cl)ccc65)[C@H]4c4cccc(Cl)c4F)cccc3C2=O)C(=O)N1 (stereo partly specified) | 180 | 120 | 130 |  |  | Activity [2]: Active; Activity [3]: Active
2 | O=C1CCC(N2Cc3c(CCCOCCOCCOCCNC(=O)[C@@H]4NC5(CCCCC5)[C@@]5(C(=O)Nc6cc(Cl)ccc65)[C@H]4c4cccc(Cl)c4F)cccc3C2=O)C(=O)N1 (stereo partly specified) | 11 |  | 10 | Active | Active | 
3 | CN1C(=O)CCC(N2Cc3c(CCCCCNC(=O)[C@@H]4NC5(CCCCC5)[C@@]5(C(=O)Nc6cc(Cl)ccc65)[C@H]4c4cccc(Cl)c4F)cccc3C2=O)C1=O (stereo partly specified) |  |  |  |  |  | IC50 (MDA-MB-231): > 10000 nM; IC50 (MDA-MB-468): > 10000 nM; IC50 [8]: 6850 nM; IC50 (RS4-11 [9]): 2490 nM
4 | O=C1CCC(N2Cc3c(CCCOCCNC(=O)[C@@H]4NC5(CCCCC5)[C@@]5(C(=O)Nc6cc(Cl)ccc65)[C@H]4c4cccc(Cl)c4F)cccc3C2=O)C(=O)N1 (stereo partly specified) | 3.5 | 1.8 | 3.6 | Active | Active | 
5 | O=C1CCC(N2Cc3c(CCCCCNC(=O)[C@@H]4NC5(CCCCC5)[C@@]5(C(=O)Nc6ccccc65)[C@H]4c4ccccc4F)cccc3C2=O)C(=O)N1 (stereo partly specified) |  |  |  |  |  | IC50 (RS4-11 [10]): 4.1 nM; IC50 [11]: 3.7 nM; IC50 [12]: > 20000 nM
6 | O=C1CCC(N2Cc3c(CCCOCCOCCNC(=O)[C@@H]4NC5(CCCCC5)[C@@]5(C(=O)Nc6cc(Cl)ccc65)[C@H]4c4cccc(Cl)c4F)cccc3C2=O)C(=O)N1 (stereo partly specified) | 4.9 | 1.2 | 4.9 | Active | Active | 
